Source: PubChem BioAssay (several laboratories)
ROMK primary = modulators of human ROMK potassium channel | Tet-inducible ROMK, thallium flux fluorescence; actives lie on both sides | B-score at 10 µM | 2% of 130,000 active | AID 1918;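 active means signal ratio slope over the read window, or its plate-corrected B-score, at least 3 SD from the plate mean, either direction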;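 further: B-score of the F/F0 ratio slope over 7 to 12 s after thallium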
Calpain2 inh = blocks pig calpain II enzyme activity | inhibition, % at 16 µM | 0.37% of 220,000 active | AID 1236 | purified calpain II, fluorogenic peptide substrate, 30 min;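 active means inhibition above about 50%, limit read from the data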
Cl transport mod = modulators of human KCC2 chloride dependent transport; KCC2 cells, thallium flux FluoZin-2 fluorescence; B-score of Tl+ flux slope (higher = more flux/activation; lower = inhibition) at 10 µM; 2.2% of 190,000 active; AID 1456;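 active means thallium flux slope and its plate-corrected score both differing from the plate sample mean at a set confidence after two filtering rounds, in either direction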;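 further: slope of fluorescence scaled to starting intensity during 10 to 20 s after thallium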
Target sequence (Q9H2X9 whole entry, looked up): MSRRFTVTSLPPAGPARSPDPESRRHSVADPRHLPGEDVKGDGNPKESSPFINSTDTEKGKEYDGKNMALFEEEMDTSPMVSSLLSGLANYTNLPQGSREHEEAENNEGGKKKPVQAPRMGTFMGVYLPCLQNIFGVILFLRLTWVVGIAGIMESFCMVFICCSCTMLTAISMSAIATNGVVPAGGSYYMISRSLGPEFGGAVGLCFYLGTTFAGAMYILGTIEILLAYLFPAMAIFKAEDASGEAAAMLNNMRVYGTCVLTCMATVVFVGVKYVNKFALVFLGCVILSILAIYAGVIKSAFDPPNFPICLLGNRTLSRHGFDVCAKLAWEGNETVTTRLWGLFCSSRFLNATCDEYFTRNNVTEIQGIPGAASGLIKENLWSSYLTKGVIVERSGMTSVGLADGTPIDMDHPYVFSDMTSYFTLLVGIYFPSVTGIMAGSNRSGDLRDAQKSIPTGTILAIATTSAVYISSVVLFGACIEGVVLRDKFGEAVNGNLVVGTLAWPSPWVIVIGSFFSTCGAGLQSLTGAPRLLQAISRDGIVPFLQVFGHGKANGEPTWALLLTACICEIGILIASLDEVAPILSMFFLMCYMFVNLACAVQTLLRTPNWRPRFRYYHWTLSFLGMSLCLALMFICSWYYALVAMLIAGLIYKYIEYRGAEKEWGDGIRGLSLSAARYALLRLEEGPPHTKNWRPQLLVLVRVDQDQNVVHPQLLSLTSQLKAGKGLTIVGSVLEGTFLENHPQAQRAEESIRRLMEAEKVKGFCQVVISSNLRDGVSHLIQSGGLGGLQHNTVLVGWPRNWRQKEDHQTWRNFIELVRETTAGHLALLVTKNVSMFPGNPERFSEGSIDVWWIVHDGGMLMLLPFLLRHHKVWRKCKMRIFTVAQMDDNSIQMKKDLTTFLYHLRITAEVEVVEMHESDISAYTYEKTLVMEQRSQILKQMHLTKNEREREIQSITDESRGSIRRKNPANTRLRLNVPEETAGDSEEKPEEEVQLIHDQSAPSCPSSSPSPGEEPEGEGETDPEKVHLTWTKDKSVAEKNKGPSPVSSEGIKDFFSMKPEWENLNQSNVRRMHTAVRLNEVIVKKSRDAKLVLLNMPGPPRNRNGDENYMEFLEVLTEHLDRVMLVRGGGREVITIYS
Mdm2 ligase inh = blocks human Mdm2 ubiquitin ligase activity | AID 1230 | signal enhancement, % at 5 µM | Q00987 | cell-based MDM2 ubiquitination luciferase reporter, 2 h; 0 = plate control, 100 = twice control, blank-subtracted | 0.11% of 210,000 active;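 active means signal enhancement of 30% or more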;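 further: luminescence tracks abundance of the self-degrading MDM2-luciferase fusion protein; higher signal means inhibition of MDM2 E3 ligase activity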
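Material: Stable MDM2–luciferase fusion reporter cells | Amount: 2000 cells seeded into each well | Dosing: One concentration, 5 µM, with 0.2% DMSO | Incubation: 4 h cell settling then 2 h compound exposure, 37 °C | Measured by: Luciferase luminescence | Read-out basis: % enhancement relative to plate controls after blank subtraction | Benchmarks: Control and blank well means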
PKD1 kinase inh = inhibitors of human PKD1 kinase | Q15139 | PKD1 kinase fluorescence polarization assay | inhibition, % (no concentration beside the values) | 0.056% of 200,000 active; in the data active means inhibition above about 50%
Arbovirus anti = arbovirus infection inhibition; arbovirus infection cell-based antiviral screen; inhibition, % at 10 µM; AID 1251; 0.37% of 200,000 active; in the data active means inhibition above about 30%
KCC2 secondary = confirmation of human KCC2 transport modulators. shares compounds with Cl transport mod. HEK293-KCC2, thallium flux, FluoZin2 fluorescence; stronger effect = higher value. normalised thallium flux (F/F0 slope) at 10 µM. 15% of 3,700 active;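 active means thallium flux slope above the same plate's solvent-only control mean plus 3 SD; inconclusive means the two replicate wells disagree; inactive means no significant difference from solvent-only control wells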
KCC2 bumet counter = thallium flux persisting under bumetanide in KCC2 cells, counter-screen secondary assay | shares compounds with Cl transport mod | HEK293-KCC2 + bumetanide/ouabain, thallium flux FluoZin2; stronger effect = higher value | normalized thallium flux at 10 µM | 49% of 3,700 active;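 active means thallium entry rate above the same plate's blocked-transporter control wells by more than 3 SD; inconclusive means the two repeat wells disagree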;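 further: raw slope of fluorescence over initial fluorescence between 10 and 20 s after thallium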
KCC2 secondary2 = KCC2 (human) modulation, second secondary assay | shares compounds with Cl transport mod | HEK293-KCC2, thallium flux FluoZin2 fluorescence; actives lie on both sides; F/F0 rise rate, 10–20 s post-thallium | normalized thallium flux at 10 µM | 23% of 3,700 active | AID 1715;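 active means thallium flux slope more than 3 SD above or below the plate's solvent-only control mean, mostly below; inconclusive means the two repeat wells disagreed; inactive means no significant shift from solvent-only controls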
HEK293 Tl flux = acts in parental HEK cells, KCC2 counter-screen | 46% of 3,700 active | HEK293 parental cells, thallium flux FluoZin2, ouabain; baseline-ratio fluorescence slope, 10–20 s after thallium | thallium flux rate (normalised fluorescence) at 10 µM | shares compounds with Cl transport mod;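 active means thallium flux rate significantly above the same plate's solvent-only control wells, beyond their mean plus 3 SD; inconclusive means the two replicate wells gave conflicting results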
KCC2 retest ouab = modulates human KCC2 on retest with ouabain; shares compounds with Cl transport mod; HEK293-KCC2, thallium flux FluoZin2 fluorescence; bidirectional: low = inhibitor, high = activator; raw Tl+ flux slope (below DMSO = inhibition, above = activation) at 10 µM; 48% of 3,700 active; AID 1717;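 active means thallium flux slope beyond 3 SD from same-plate DMSO control mean in most replicates, usually higher, sometimes lower; inconclusive means repeat tests gave conflicting results; inactive means no significant difference from controls in most replicates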;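 further: slope of initial-normalized fluorescence between seconds 10 and 20 after thallium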
HEK counter2 = parental HEK flux effect, counter-screen 2. HEK293 parental, thallium flux FluoZin-2 fluorescence slope. 33% of 3,700 active. thallium flux slope at 10 µM. AID 1718. shares compounds with Cl transport mod;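 active means thallium flux slope above the same plate's solvent-control mean plus 3 SD in both duplicate wells; inconclusive means duplicate wells that disagreed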;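 further: run without ouabain in cells lacking the KCC2 cotransporter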
Of the large screens only hits and unclear results are named; the others gave an inactive call (follow-up assays come after a bar, where shown). Rows were chosen to be rich in hits. Some 3.7% of all compounds tested hit in one or more screens of this group.

Cc1nn(CC(=O)Nc2ccc(Cl)cn2)c(C)c1Br	none
Cc1cccc(C)c1-n1cccc1/C=C1\SC(=S)N(c2cccc(C(=O)O)c2)C1=O	Calpain2 inh 111, Cl transport mod -4.5 | KCC2 secondary inactive | KCC2 bumet counter inactive | KCC2 secondary2 inactive | HEK293 Tl flux 0.0054 | KCC2 retest ouab 0.015 | HEK counter2 0.0083
CC1CN(S(=O)(=O)c2cccc(C(F)(F)F)c2)CC(C)O1 (stereo unspecified)	none (no result: ROMK primary, PKD1 kinase inh, Arbovirus anti)
O=C1CCN(C(=O)c2ccc(Cl)cc2)N1	Cl transport mod -3.28 | KCC2 secondary inactive | KCC2 bumet counter inactive | KCC2 secondary2 inactive | HEK293 Tl flux inactive | KCC2 retest ouab inactive | HEK counter2 inactive
Oc1c(Cl)cc(Cl)cc1/C=N/c1nc(-c2ccc(Cl)cc2)cs1	none (no result: ROMK primary, PKD1 kinase inh, Arbovirus anti)
Cc1cc(C=C2C(=O)c3ccccc3C2=O)c(C)n1-c1ccc(Cl)cc1	none (no result: ROMK primary, Cl transport mod)
CC(C)OC(=O)c1nn2c(C(F)(F)F)cc(-c3ccc(Br)o3)nc2c1Br	none (no result: Cl transport mod) | KCC2 secondary inactive | KCC2 bumet counter inactive | KCC2 secondary2 inactive | HEK293 Tl flux inactive | KCC2 retest ouab inactive | HEK counter2 inactive
CC(/C=N/n1c(COc2ccccc2)n[nH]c1=S)=C\c1ccco1	Cl transport mod 121 (no result: ROMK primary, PKD1 kinase inh, Arbovirus anti) | KCC2 secondary 0.0147 | KCC2 bumet counter 0.173 | KCC2 secondary2 inactive | HEK293 Tl flux 0.0549 | KCC2 retest ouab 0.0456 | HEK counter2 0.0135
CO/N=C/CC(=O)c1cnc(-c2ccc(Cl)cc2)s1	none (no result: Cl transport mod)
Nn1c(Cc2cccc3ccccc23)nnc1SCC(=O)NC1CCS(=O)(=O)C1 (stereo unspecified)	Cl transport mod 5.75 (no result: ROMK primary) | KCC2 secondary inactive | KCC2 bumet counter inactive | KCC2 secondary2 inactive | HEK293 Tl flux inactive | KCC2 retest ouab inactive | HEK counter2 inactive
CCS(=O)(=O)NCc1ccc2c(c1)cc(C)n2C	Cl transport mod -3.1 (no result: ROMK primary) | KCC2 secondary inactive | KCC2 bumet counter inactive | KCC2 secondary2 inactive | HEK293 Tl flux inactive | KCC2 retest ouab inactive | HEK counter2 inactive
C=CCn1nc([N+](=O)[O-])nc1Sc1cccc2cccnc12	Cl transport mod 12 | KCC2 secondary 0.015 | KCC2 bumet counter 0.06 | KCC2 secondary2 inactive | HEK293 Tl flux 0.018 | KCC2 retest ouab 0.036 | HEK counter2 0.011
Cc1ccc(C)c(N(C(=O)CCC(=O)Nc2cc(C)on2)C(C(=O)NC2CCCC2)c2ccco2)c1 (stereo unspecified)	Cl transport mod -4.26 (no result: ROMK primary) | KCC2 secondary inconclusive | KCC2 bumet counter inactive | KCC2 secondary2 inconclusive | HEK293 Tl flux inactive | KCC2 retest ouab inactive | HEK counter2 inactive
COc1ccc(C(=O)NC(=S)NCc2ccccc2)cc1	Cl transport mod -3 | KCC2 secondary inactive | KCC2 bumet counter 0.0077 | KCC2 secondary2 inactive | HEK293 Tl flux inactive | KCC2 retest ouab inactive | HEK counter2 inactive
CCOc1cc(N2CCOCC2)c(OCC)cc1NC(=O)COc1ncnc2ccccc12	none (no result: Cl transport mod)
CCC(=O)Nc1ccc(C(=O)NNC(=O)c2cc(OC)c(OC)c(OC)c2)cc1	none
COc1ccc(C(=O)CSc2nnc(CNc3ccc(F)cc3)o2)cc1	none
COc1ccc(C(=O)NC2CCCCC2)cc1S(=O)(=O)N1CCCC1	Cl transport mod 7.5 | KCC2 secondary inactive | KCC2 bumet counter inconclusive | KCC2 secondary2 inactive | HEK293 Tl flux inactive | KCC2 retest ouab inactive | HEK counter2 inactive
Cc1ccc(-c2csc(Cc3nc(-c4cc5ccccc5oc4=O)cs3)n2)cc1	none (no result: Cl transport mod) | KCC2 secondary inactive | KCC2 bumet counter inactive | KCC2 secondary2 inactive | HEK293 Tl flux inactive | KCC2 retest ouab inactive | HEK counter2 inactive
Cc1cccc(NC(=S)NNC(=S)NC2CCCCC2)c1C	Cl transport mod 3.99 | KCC2 secondary inactive | KCC2 bumet counter 0.0123 | KCC2 secondary2 inactive | HEK293 Tl flux 0.0094 | KCC2 retest ouab inconclusive | HEK counter2 inactive
CCOC(=O)c1sc(NC(=S)NC(=O)c2ccccc2)nc1C	Cl transport mod 54 | KCC2 secondary inactive | KCC2 bumet counter 0.089 | KCC2 secondary2 0.071 | HEK293 Tl flux 0.063 | KCC2 retest ouab 0.081 | HEK counter2 0.055
CCOC(=O)N1CCN(C(=O)c2ccc(-n3c(=S)[nH]c4ccccc4c3=O)cc2)CC1	none
Cc1ccc(-n2[nH]c(C)c(/C=N/c3cccc(C)n3)c2=O)cc1	Cl transport mod 4.9 (no result: PKD1 kinase inh, Arbovirus anti) | KCC2 secondary inactive | KCC2 bumet counter 0.013 | KCC2 secondary2 inactive | HEK293 Tl flux 0.013 | KCC2 retest ouab inconclusive | HEK counter2 inactive
Cc1ccc(/C=N/NC(=O)CNC(=O)c2cccs2)o1	none
CC(C)(C)C(=O)NC(=S)NNC(=O)c1ccc(Cl)cc1Cl	Cl transport mod 38.4 | KCC2 secondary 0.0311 | KCC2 bumet counter 0.05 | KCC2 secondary2 inactive | HEK293 Tl flux 0.0526 | KCC2 retest ouab 0.0583 | HEK counter2 0.0171
Cn1nc(C(F)(F)F)c(C#N)c1N1CCN(c2ccc(F)cc2)CC1	none
CCOC(=O)c1cc2cc(OC)ccc2nc1C	none (no result: ROMK primary)
O=c1[nH]c(C2CCCCC2)nc2ccccc12	none
CCCc1ccc(C(=O)NNc2cccc(C)c2)cc1	none (no result: ROMK primary, PKD1 kinase inh, Arbovirus anti)
O=C(NN=C1CCCC1)c1sc2ccccc2c1Cl	Cl transport mod 11 | KCC2 secondary inactive | KCC2 bumet counter 0.023 | KCC2 secondary2 inactive | HEK293 Tl flux 0.022 | KCC2 retest ouab inconclusive | HEK counter2 0.019
Cc1nn2c(NCC(C)C)c3c(nc2c1-c1ccccc1)CCC3	Cl transport mod 9.49 (no result: ROMK primary) | KCC2 secondary inactive | KCC2 bumet counter inactive | KCC2 secondary2 inactive | HEK293 Tl flux inactive | KCC2 retest ouab inactive | HEK counter2 inactive
Cc1ccc(Cn2c(SC(C)C(N)=O)nc3ccccc3c2=O)cc1 (stereo unspecified)	Cl transport mod 8.63 | KCC2 secondary inactive | KCC2 bumet counter 0.0221 | KCC2 secondary2 inactive | HEK293 Tl flux 0.0151 | KCC2 retest ouab 0.0301 | HEK counter2 0.018
O=C(NNC(=S)NC(=O)c1sc2ccccc2c1Cl)c1ccc(Cl)cc1	Cl transport mod 25 | KCC2 secondary 0.017 | KCC2 bumet counter 0.053 | KCC2 secondary2 inconclusive | HEK293 Tl flux 0.037 | KCC2 retest ouab 0.052 | HEK counter2 0.013
CC/C(Cc1ccccc1)=N/NC(=O)c1cccc(Br)c1	Cl transport mod 9.2 | KCC2 secondary inactive | KCC2 bumet counter 0.01 | KCC2 secondary2 inactive | HEK293 Tl flux 0.016 | KCC2 retest ouab inactive | HEK counter2 0.015
